Series [1] is described as follows: Antioxidant activity assessed as inhibition of DPPH free radical scavenging activity after 60 mins by UV-Visible spectrophotometry. The series is classed as physicochemical. The method in brief: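 Reduction of ethanolic DPPH radical read by absorbance at 517 nm at 0 and after 60 min at room temperature. I% = 100×(A0−A60)/A0. IC50 is the concentration giving 50% radical inhibition. Run in triplicate, mean ± SEM; Trolox reference.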

Series [2] is described as follows: Antioxidant activity in HMEC1 assessed as inhibition of cell induced LDL oxidation by measuring TBARS level at 1 uM relative to control. On the set-up: scale not given: the % may be the effect or the level left. Format: functional, Homo sapiens, HMEC-1. The method in brief:
(§1)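 HMEC-1 (passage 30-36) in serum-free RPMI 1640 with native human LDL (100 µg apoB/mL). Agent added with the LDL in DMSO (0.1% final), 14 h at 37 °C. TBARS measured in the medium and expressed as % of LDL-plus-vehicle control; Trolox reference. Mean ± SEM of 4 experiments.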

Series [3] can be described thus: Antioxidant activity in HMEC1 assessed as inhibition of cell induced LDL oxidation by measuring TBARS level at 10 uM relative to control. The series is classed as functional, Homo sapiens, HMEC-1. On the set-up: scale not given: the % may be the effect or the level left. The method in brief:
as §1

Series [4] in a line: Cytotoxicity against HMEC1 assessed as cell viability at 1 uM after 24 hrs by MTT assay in absence of oxidized LDL. On the set-up: species or system HMEC-1. The note with it: human, HMEC1 cells; read-out: Activity.
Series [5] is described as follows: Cytoprotective activity in HMEC1 assessed as inhibition of oxidized LDL induced toxicity measured as residual viability at 1 uM after 24 hrs by MTT assay (reference value: 20 +/- 5 %). Format: functional, Homo sapiens, HMEC-1.
Series [6] is described as follows: Cytoprotective activity in HMEC1 assessed as inhibition of oxidized LDL induced toxicity measured as residual viability at 10 uM after 24 hrs by MTT assay (reference value: 20 +/- 5 %). Format: functional, Homo sapiens, HMEC-1.
The nature of series [7]: Cytotoxicity against HMEC1 assessed as cell viability at 10 uM after 24 hrs by MTT assay in absence of oxidized LDL. Details: species or system HMEC-1. The note with it: human, HMEC1 cells; read-out: Activity.
Series [8] relates to HMEC-1. Put plainly: Antiangiogenic activity in HMEC1 assessed as inhibition of oxidized LDL induced tube formation at 10 uM after 18 hrs by calcein staining based fluorescence microscopy. The series is classed as functional. The note with it: Homo sapiens. The method in brief: (§2)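 HMEC-1 (passage 30-36, serum-starved 24 h) seeded at 30,000 cells/well on Matrigel. Grown 18 h at 37 °C in MCDB-131 with UV-C mildly oxidized LDL (20 µg/mL) ± agent (10 µM). Controls were 0.1% FBS (negative) and 2.5% FBS (positive). Calcein stain (1 µM, 30 min), then fluorescence microscopy. Linked cells counted as % of total cells; mean ± SEM, 4 experiments.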

Series [9] concerns HMEC-1. Put plainly: Inhibition of oxidized LDL induced intracellular ROS formation in HMEC1 at 10 uM preincubated for 30 to 40 mins followed by H2DCFDA-AM addition by fluorescence analysis. The series is classed as functional, cell-based. The note with it: Homo sapiens. The method in brief: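 HMEC-1 given oxLDL (20 µg/mL) ± agent (10 µM) for 40 min. H2DCFDA-AM (5 µM final) added 30 min before the end, then cells washed three times with PBS. Homogenate fluorescence read at ex 495/em 520 nm as a ratio to unstimulated control. Mean ± SEM, 4 experiments.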

Series [10] in a line: Antiangiogenic activity in HMEC1 assessed as inhibition of oxidized LDL induced tube formation measured as residual tube at 10 uM after 18 hrs by calcein staining based fluorescence microscopy. The series is classed as functional, Homo sapiens, HMEC-1. The method in brief: as §2
Series [11] is described as follows: Antioxidant activity assessed as inhibition of DPPH free radical scavenging activity by EPR spectrophotometry. Format: physicochemical. The method in brief:
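DPPH radical scavenging measured by EPR spectroscopy instead of absorbance at 517 nm, used where staining prevented the absorbance reading; value given as IC50 for 50% DPPH radical inhibition.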

Calls of active or inactive are those of the source. The rule behind the calls is not given here.

On to `COc1cc(C=O)cc(-c2cc(C=O)cc(OC)c2O)c1O`, for which the IC50 in series [1] amounted to 382 µM. The Activity in series [2] was 103%; in series [3], 88%; in series [5], 19%; in [6] it was 21%. For the same compound, the viability at 24 h, 1 µM in series [4] was 100%. The viability at 24 h, 10 µM in series [7] is 99%.
`COc1cc(/C=N/NC(=O)OCc2ccccc2)cc(-c2cc(/C=N/NC(=O)OCc3ccccc3)cc(OC)c2O)c1O`: the IC50 in [1] was 59.7 µM. For the same compound, the Activity in series [2] was 18%; in [3], 5%; in series [5], 52%; in series [6], 90%. The viability at 24 h, 1 µM in [4] turned out to be 91%. Further, in the series with HMEC-1 [8], the “antiangiogenic activity (active/not active)” value is “Active”. Moreover, in the series with HMEC-1 [9], the “ROS inhibition (active/not active)” value is “Active”. Moreover, the viability at 24 h, 10 µM in series [7] was 85%.
With `COc1cc(/C=N/Nc2nncc3ccccc23)cc(-c2cc(/C=N/Nc3nncc4ccccc34)cc(OC)c2O)c1O`, in [1], the IC50 came to 9.7 µM. For the same compound, in [4], the viability at 24 h, 1 µM amounted to 109%. In the series with HMEC-1 [8], the “antiangiogenic activity (active/not active)” value was “Active”. In addition, the “ROS inhibition (active/not active)” value in the series with HMEC-1 [9] was “Active”. Moreover, the viability at 24 h, 10 µM in series [7] amounted to 98%.
With `COc1cc(/C=N/NC(=O)c2cc(C)n[nH]2)cc(Oc2cc(/C=N/NC(=O)c3cc(C)n[nH]3)cc(OC)c2O)c1O`, the IC50 in series [1] was found to be 19.8 µM. Moreover, the Activity in series [2] was 97%; in series [3], 91%; in [5], 41%; in [6] it was 65%. Besides, the viability at 24 h, 1 µM in series [4] came out at 95%. Further, the viability at 24 h, 10 µM in series [7] was 100%.
Take `COc1cc(/C=N/NC(=O)c2ccncc2)cc(Oc2cc(/C=N/NC(=O)c3ccncc3)cc(OC)c2O)c1O`: the IC50 in series [1] turned out to be 21.5 µM. Moreover, the Activity was 100% in [2], 88% in series [3], 42% in [5] and 66% in series [6]. Also, the viability at 24 h, 1 µM in series [4] was found to be 95%. Also, in series [7], the viability at 24 h, 10 µM came to 92%.
As for `COc1cc(/C=N/N=c2\[nH]ncc3ccccc23)cc(-c2cc(/C=N/N=c3/[nH]ncc4ccccc34)cc(OC)c2O)c1O.Cl.Cl`, the Activity is recorded as 56% in series [2], 8% in series [3], 52% in series [5] and 99% in series [6].
In the case of `COc1cc(/C=N/Nc2nc3ccccc3s2)cc(-c2cc(/C=N/Nc3nc4ccccc4s3)cc(OC)c2O)c1O`, the IC50 in series [1] turned out to be 27.7 µM. Also, the Activity in [2] is listed as 19%; in series [3], 7%; in series [5] it was 58%; in series [6], 91%. Moreover, the viability at 24 h, 1 µM in [4] is 90%. The “antiangiogenic activity (active/not active)” value in the series on HMEC-1 [8] is “Active”. Besides, in the series on HMEC-1 [9], the “ROS inhibition (active/not active)” value is “Active”. Further, the viability at 24 h, 10 µM in series [7] came out at 78%.
For `COc1cc(/C=N/NC(=O)OCc2ccccc2)cc(Oc2cc(/C=N/NC(=O)OCc3ccccc3)cc(OC)c2O)c1O`, in series [1], the IC50 amounted to 23.6 µM. The Activity in [2] is 28%; in [3] it was 6%; in [5], 51%; in series [6], 69%. In addition, the viability at 24 h, 1 µM in [4] is 102%. Also, the “antiangiogenic activity (active/not active)” value in the series with HMEC-1 [8] is “inactive”. In addition, the “ROS inhibition (active/not active)” value with HMEC-1 [9] was “inactive”. Further, the viability at 24 h, 10 µM in [7] came to 94%.
`COc1cc(/C=N/NC(=O)c2ccncc2)cc(-c2cc(/C=N/NC(=O)c3ccncc3)cc(OC)c2O)c1O`: the IC50 in [1] turned out to be 38.8 µM. In addition, the Activity in [2] was found to be 112%; in [3], 92%; in [5], 18%; in [6], 19%. Further, in [4], the viability at 24 h, 1 µM stood at 100%. Also, the viability at 24 h, 10 µM in [7] turned out to be 88%.
`COc1cc(/C=N/N=c2/[nH]ncc3ccccc23)cc(Oc2cc(/C=N/N=c3/[nH]ncc4ccccc34)cc(OC)c2O)c1O.Cl.Cl`: the IC50 in [1] is 11.5 µM. Besides, the Activity in series [2] is 37%; in series [3] it was 10%; in series [5], 56%; in series [6], 72%; in series [10], less than 5%. In [4], the viability at 24 h, 1 µM amounted to 95%. The “ROS inhibition (active/not active)” value with HMEC-1 [9] is “Active”. For the same compound, the viability at 24 h, 10 µM in series [7] is 90%.
As for `COc1cc(/C=N/NC(=O)c2cc(C)n[nH]2)cc(-c2cc(/C=N/NC(=O)c3cc(C)n[nH]3)cc(OC)c2O)c1O`, the 50% inhibitory concentration (IC50) in [1] came to 29.1 µM. For the same compound, the Activity in [2] was 99%; in series [3] it was 71%; in [5], 14%; in series [6], 40%. Further, in series [4], the viability at 24 h, 1 µM was 107%. Moreover, the viability at 24 h, 10 µM in series [7] was 105%.
With `Cc1c(C)c2c(c(C)c1O)CCC(C)(C(=O)O)O2` (configuration not stated) [TROLOX], the IC50 stood at 20.1 µM in series [1] and 17.7 µM in series [11]. The Activity in series [2] is 57%; in [3] it was 10%; in [5], 45%; in series [6] it was 68%; in [10], 20%. Further, the viability at 24 h, 1 µM in series [4] was determined as 98%. For the same compound, the “antiangiogenic activity (active/not active)” value with HMEC-1 [8] is “Active”. For the same compound, the “ROS inhibition (active/not active)” value in the series with HMEC-1 [9] is “Active”. Besides, the viability at 24 h, 10 µM in series [7] is 95%.
Turning to `COc1cc(C=O)cc(Oc2cc(C=O)cc(OC)c2O)c1O`, in [1], the IC50 worked out at 289 µM. For the same compound, the Activity was found to be 95% in series [2], 87% in series [3], 32% in series [5] and 35% in series [6]. Further, the viability at 24 h, 1 µM in series [4] came to 89%. Further, the viability at 24 h, 10 µM in series [7] came out at 85%.
For `COc1cc(/C=N/Nc2nc3ccccc3s2)cc(Oc2cc(/C=N/Nc3nc4ccccc4s3)cc(OC)c2O)c1O`, in series [1], the IC50 was 8.6 µM. Also, the Activity in [2] amounted to 93%; in series [3], 12%; in series [5], 51%; in [6], 69%. In addition, in series [4], the viability at 24 h, 1 µM was 93%. In addition, the “antiangiogenic activity (active/not active)” value with HMEC-1 [8] was “Active”. For the same compound, in the series with HMEC-1 [9], the “ROS inhibition (active/not active)” value was “Active”. In addition, in [7], the viability at 24 h, 10 µM is 80%.

(Values after ChEMBL document CHEMBL3813648, “Synthesis and evaluation of antioxidant phenolic diaryl hydrazones as potent antiangiogenic agents in atherosclerosis” (Bioorg Med Chem, 2016).)
